Consider ten compounds from ChEMBL document CHEMBL1131598, “Synthesis and anticonvulsant activity of a new class of 2-[(arylalky)amino]alkanamide derivatives” (J Med Chem, 1998).

Holding throughout (type): functional
Experiment [1] deals with Mus musculus. Description: Compound was tested for anticonvulsant potency using the intravenous-BIC (bicuculline) test in mice; 7 out of 20 mice exhibited anticonvulsant activity.
In experiment [2] the test system is Mus musculus. Briefly: Compound was tested for anticonvulsant potency using the intravenous-BIC (bicuculline) test in mice; 6 out of 20 mice exhibited anticonvulsant activity.
In experiment [3] the test system is Mus musculus. Briefly: Compound was tested for anticonvulsant potency using the intravenous-BIC (bicuculline) test in mice; 4 out of 20 mice exhibited anticonvulsant activity.
In experiment [4] the test system is Mus musculus. Briefly: Compound was tested for anticonvulsant potency using the intravenous-BIC (bicuculline) test in mice; 2 out of 10 mice exhibited anticonvulsant activity.
The subject of experiment [5] is Mus musculus. Briefly: Compound was tested for anticonvulsant potency using the intravenous-BIC (bicuculline) test in mice; 1 out of 10 mice exhibited anticonvulsant activity.
Experiment [6] has as its system Mus musculus. Briefly: Compound was tested for anticonvulsant potency using the intravenous-BIC (bicuculline) test in mice; 2 out of 20 mice exhibited anticonvulsant activity.
Experiment [7] relates to Mus musculus. Briefly: Compound was tested for anticonvulsant potency using the intravenous-BIC (bicuculline) test in mice; 3 out of 20 mice exhibited anticonvulsant activity.
The subject of experiment [8] is Mus musculus. Briefly: Compound was tested for anticonvulsant potency using the intravenous-BIC (bicuculline) test in mice; 8 out of 20 mice exhibited anticonvulsant activity.
The test system of experiment [9] is Mus musculus. Briefly: Anticonvulsant potency using the PTX (picrotoxin) test in mice by peroral administration. Conditions: po.
For experiment [10], the system named is Mus musculus. Description: Anticonvulsant potency using the intravenous-BIC (bicuculline) test in mice. The method, boiled down:
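Male Crl:CD-1(ICR)BR mice (22-24 g) were dosed orally at 5 mL/kg 60 min before bicuculline 0.6 mg/kg, a dose giving tonic extensor convulsions in at least 97% of vehicle-treated mice. Protection from tonic extension was scored for each mouse. ED50 (95% confidence interval) was obtained by probit analysis, with 10-20 animals per dose.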

For experiment [11], the system named is Mus musculus. Briefly: Compound was tested for anticonvulsant potency using the 3-MPA (3-mercaptopropionic acid) test in mice upon peroral administration. As to conditions: po. The method, boiled down: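 Male Crl:CD-1(ICR)BR mice (22-24 g) were dosed orally at 5 mL/kg 60 min before 3-mercaptopropionic acid 60 mg/kg sc, a dose convulsing at least 97% of vehicle-treated mice. The end point was hindlimb tonic extension. ED50 (95% confidence interval) was obtained by probit analysis, with 10-20 animals per dose.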

The species named for experiment [12] is Mus musculus. Briefly: Compound was tested for toxicity using neurological impairment measured by rotarod test in mice. The gist of the method: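 Trained male Crl:CD-1(ICR)BR mice, 22-24 g, dosed orally 60 min before being placed on a 3-cm rod turning at 10 rpm. Mice falling during a 2-min test were counted. Dosing volume 5 mL/kg, 10-20 animals/dose. TD50, the dose making 50% fall, by probit analysis with 95% confidence interval. Some values given as fraction affected at one dose.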

Experiment [13] relates to Mus musculus. Description: Compound was tested for anticonvulsant potency using the STRY (strychnine) test in mice upon peroral administration. As to conditions: po.
For experiment [14], the species on record is Mus musculus. Description: Anticonvulsant potency using the maximal electroshock test in mice. The method, boiled down:
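Male mice received intra-aural shocks through clip electrodes (0.7 s, 28 mA, 80 Hz pulse train, 0.4 ms pulses), a stimulus giving hindlimb tonic extension in at least 97% of controls. Compound was given orally 60 min or ip 30 min beforehand, at 5 mL/kg. Protection meant complete suppression of the hindlimb tonic extensor component. ED50 (95% confidence interval) was obtained by probit analysis, with 10-20 animals per dose.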

SMILES strings stand for the structures.

In the experiment on Mus musculus [1], `CNC(=O)[C@@H](CO)NCc1ccc(OCc2cccc([N+](=O)[O-])c2)cc1` yielded a 50% effective dose (ED50) of more than 400 mg/kg.

In the experiment with Mus musculus [2], `O=C(CNCc1ccc(OCc2cccc(Cl)c2)cc1)OCc1ccccc1` displayed an ED50 of more than 400 mg/kg.

Compound `NC(=O)COCc1ccc(OCc2cccc(Cl)c2)cc1` returned an ED50 with Mus musculus [1] of more than 400 mg/kg.

The compound `O=C(O)CNCc1ccc(OCc2cccc(Cl)c2)cc1` came in with an ED50 with Mus musculus [3] of more than 400 mg/kg.

The compound `C[C@@H](NCc1ccc(OCc2ccncc2)cc1)C(N)=O` came in with an ED50 in the experiment on Mus musculus [4] of more than 400 mg/kg.

In the experiment with Mus musculus [5], `C[C@@H](NCc1ccc(NC(=O)c2ccccc2)cc1)C(N)=O` came in with an ED50 of more than 400 mg/kg.

In the experiment on Mus musculus [6], `CNC(=O)[C@@H](Cc1ccccc1)NCc1ccc(OCc2ccccc2)cc1` displayed a median effective dose (ED50) of more than 400 mg/kg.

Consider `CCOC(=O)CNCc1ccc(OCc2cccc(Cl)c2)cc1`, for which, in the experiment with Mus musculus [7], the ED50 was more than 400 mg/kg.

In the experiment with Mus musculus [8], `NC(=O)CCNCCc1ccc(OCc2cccc(Cl)c2)cc1` displayed an ED50 of more than 400 mg/kg.

Consider `O=C1NC(=O)C(c2ccccc2)(c2ccccc2)N1` [PHENYTOIN], for which the ED50 in the experiment on Mus musculus [9] was more than 100 mg/kg; with Mus musculus [10] it was 42.1 mg/kg; in the experiment on Mus musculus [11] it was 11.3 mg/kg; in the experiment on Mus musculus [13] it was more than 200 mg/kg; in the experiment listed under Mus musculus [14], 3.8 mg/kg. Also, in the experiment filed under Mus musculus [12], the TD50 was 243 mg/kg.
